From ChEMBL document CHEMBL4346736, “Anti-proliferative activity and structure-activity relationship of honokiol derivatives” (Bioorg Med Chem, 2019)

Columns and labels:
K562 [1] = assay: Antiproliferative activity against human K562 cells after 48 hrs by MTT assay; assay type: functional, cell-based; conditions: K562, 48 h
Outline: (§1)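 Cells from the Institute of Cell Biology, CAS (Shanghai), grown in RPMI-1640 with 10% FBS and 100 U/mL penicillin-streptomycin at 37 °C under 5% CO2. Cells were exposed to compounds for 48 h, and viability was read by MTT (or MTS). IC50, the concentration giving 50% inhibition, was calculated by the Logit method. Data are representative of 3 independent experiments.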

A549 [2] = assay: Antiproliferative activity against human A549 cells after 48 hrs by MTT assay; assay type: functional, cell-based; conditions: A549, 48 h; outline: as §1
HepG2 [3] = assay: Antiproliferative activity against human HepG2 cells after 48 hrs by MTT assay; assay type: functional, cell-based; conditions: HepG2, 48 h; outline: as §1
HUVEC = assay: Antiproliferative activity against human HUVEC cells after 48 hrs by MTT assay; assay type: cell-based; outline: as §1
[4] = Selectivity index, ratio of IC50 for HUVEC to IC50 for human K562 cells; assay type: toxicity; conditions: HUVEC versus K562 cells, read-out: Ratio IC50
Outline: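 K562 tumor cells and HUVEC grown in RPMI-1640 with 10% FBS and penicillin-streptomycin at 37 °C under 5% CO2. Viability was read by MTT or MTS assay, with tumor cells exposed to compounds for 48 h. IC50 values came from the Logit method across 3 independent experiments. The index is HUVEC IC50 divided by K562 IC50.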

[5] = Partition coefficient, log P of the compound; assay type: physicochemical; conditions: octanol/water
HepG2 [6] = assay: Antiproliferative activity against human HepG2 cells; assay type: functional, cell-based; outline: as §1
K562 [7] = assay: Antiproliferative activity against human K562 cells; assay type: functional, cell-based; outline: as §1
HepG2 [8] = assay: Antiproliferative activity against human HepG2 cells after 72 hrs by MTT assay; assay type: functional, cell-based; conditions: HepG2, 72 h
HCT-116 = assay: Antiproliferative activity against human HCT116 cells after 72 hrs by MTT assay; assay type: functional, cell-based; conditions: HCT-116, 72 h
NCI-H1975 = assay: Antiproliferative activity against human NCI-H1975 cells after 72 hrs by MTT assay; assay type: functional, cell-based; conditions: NCI-H1975, 72 h
A549 [9] = assay: Antiproliferative activity against human A549 cells by MTT assay; assay type: functional, cell-based; outline: as §1
K562 [10] = assay: Antiproliferative activity against human K562 cells by MTT assay; assay type: functional, cell-based; outline: as §1
[11] = Antiproliferative activity against human SPCA1 cells by MTT assay; assay type: functional, cell-based

Row | Structure (SMILES) | IC50 (K562 [1]) [µM] | IC50 (A549 [2]) [µM] | IC50 (HepG2 [3]) [µM] | logP [5] | further results
1 | C=CCc1cc2c(c(-c3cc(CC=C)c4c(c3)NC(=O)CO4)c1)OCC(=O)N2 | 7.08 | 37 | 27.4 | 3.29 | IC50 (HUVEC): 82.1 µM; selectivity ratio [4]: 11.6
2 | CCCc1cc(C)c(O)c(-c2cc(C)c(O)c(CCC)c2)c1 | 26.2 | 29.2 | 34.5 | 6.51 | 
3 | C=CCc1cc(N=O)c(O)c(-c2cc(CC=C)c(O)c(N=O)c2)c1 | > 128 | > 128 | > 128 | 4.45 | 
4 | C=CCc1cc(/C=N\c2ccc(N)cc2)c(O)c(-c2ccc(O)c(CC=C)c2)c1 |  |  |  | 5.54 | 
5 | C=CCc1cc(CN2CCC(N)CC2)c(O)c(-c2cc(CC=C)c(O)c(CN3CCC(N)CC3)c2)c1 |  |  |  | 2.79 | IC50 (HepG2 [6]): 17 µM; IC50 (K562 [7]): 9.1 µM
6 | C=CCc1cc(CN2CCN(C)CC2)c(O)c(-c2cc(CC=C)c(O)c(CN3CCN(C)CC3)c2)c1 |  |  |  | 4.04 | IC50 (HepG2 [6]): > 40 µM; IC50 (K562 [7]): > 40 µM
7 | C=CCc1ccc(O)c(-c2ccc3c(c2)CC(C)O3)c1 (centres undefined) | 126 | 116 | 126 | 4.65 | 
8 | C=CCc1cc(N)c(O)c(-c2cc(N)c(O)c(CC=C)c2)c1 | > 128 | > 128 | > 128 | 3.62 | 
9 | C=CCc1cc(CN(C)C)c(O)c(-c2cc(CC=C)c(O)c(CN(C)C)c2)c1 | 31.6 | 60.8 | 47.5 | 4.26 | 
10 | OCC(O)Cc1ccc(O)c(-c2ccc(O)c(CC(O)CO)c2)c1 (centres undefined) | > 128 | > 128 | > 128 | 1.16 | 
11 | C=CCc1cc(NC(=O)C=C)c(O)c(-c2cc(CC=C)c(O)c(NC(=O)C=C)c2)c1 | 5.04 | 16.6 | 19.1 | 4.3 | IC50 (HUVEC): 57.8 µM; selectivity ratio [4]: 11.5
12 | C=CCc1cc(NC(C)=O)c(O)c(-c2cc(CC=C)c(O)c(NC(C)=O)c2)c1 | > 128 | > 128 | > 128 | 3.09 | 
13 | CCCc1ccc(O)c(-c2ccc3c(c2)CC(C)O3)c1 (centres undefined) | 72.9 | 96.1 | 122 | 5.13 | 
14 | C=CCc1cc(-c2ccc3c(c2)OCCO3)ccc1O |  |  |  | 3.98 | 
15 | C=CCc1cc(-c2ccc3c(c2)OCO3)ccc1O |  |  |  | 4.36 | 
16 | C=CCc1cc(/C=N/O)c(O)c(-c2cc(/C=N/O)c(O)c(CC=C)c2)c1 |  |  |  | 5.49 | 
17 | C=CCc1cc(-c2cc(CC=C)c(O)c([N+](=O)[O-])c2)c(O)c([N+](=O)[O-])c1 | > 128 | > 128 | > 128 | 4.57 | 
18 | C=CCc1cc(/C=N/Nc2ccccc2)c(O)c(-c2ccc(O)c(CC=C)c2)c1 |  |  |  | 7.76 | 
19 | C=CCc1ccc(O)c(-c2cc(/C=C3\SC(=O)NC3=O)c(O)c(CC=C)c2)c1 |  |  |  | 4.27 | 
20 | C=CCc1ccc(O)c(-c2cc(/C=C(\C#N)C(=O)OCC)c(O)c(CC=C)c2)c1 |  |  |  | 5.23 | 
21 | C=CCc1cc(/C=C2\SC(=O)NC2=O)c(O)c(-c2cc(/C=C3\SC(=O)NC3=O)c(O)c(CC=C)c2)c1 |  |  |  | 3.74 | 
22 | C=CCc1cc(/C=C(\C#N)C(=O)OCC)c(O)c(-c2ccc(O)c(CC=C)c2)c1 |  |  |  | 5.44 | 
23 | C=CCc1cc(C=O)c(O)c(-c2cc(C=O)c(O)c(CC=C)c2)c1 |  |  |  | 4.23 | IC50 (A549 [9]): > 77.6 µM; IC50 (K562 [10]): 32.6 µM; IC50 [11]: 31.4 µM
24 | C=CCc1cc(/C=C2\SC(=O)NC2=O)c(O)c(-c2ccc(O)c(CC=C)c2)c1 |  |  |  | 4.48 | 

Now from value to compound, other results behind:

Row | IC50 (K562 [1]) [µM] | IC50 (A549 [2]) [µM] | IC50 (HepG2 [3]) [µM] | logP [5] | Structure (SMILES) | further results
25 |  |  |  | 4.05 | C=CCc1cc(-c2ccc3c(c2)OCCO3)ccc1OC | 
26 |  |  |  | 4.78 | C=CCc1ccc(O)c(-c2cc(CC=C)c3oncc3c2)c1 | 
27 |  |  |  | 6.47 | C=CCc1cc(/C=N\c2ccccc2)c(O)c(-c2ccc(O)c(CC=C)c2)c1 | 
28 |  |  |  | 5.1 | C=CCc1ccc(O)c(-c2ccc(O)c(/C=C\C)c2)c1 | IC50 (HepG2 [8]): 31.6 µM; IC50 (HCT-116): 19.9 µM; IC50 (NCI-H1975): 39.8 µM
29 |  |  |  | 5.35 | C=CCc1cc(/C=N/O)c(O)c(-c2ccc(O)c(CC=C)c2)c1 | 
30 |  |  |  | 3.7 | C=CCc1ccc(O)c(-c2ccc(O)c(CC(CO)OC)c2)c1 (centres undefined) | IC50 (HepG2 [8]): > 40 µM; IC50 (HCT-116): > 40 µM; IC50 (NCI-H1975): > 40 µM
31 | 32.5 | 25.7 | 31.1 | 6.43 | C=CCc1ccc(O)c(-c2cc(CC=C)c(O)c(C(C)(C)C)c2)c1 | 
32 |  |  |  | 5.14 | C=CCc1ccc(O)c(-c2cc(/C=N/O)c(O)c(CC=C)c2)c1 | 
33 |  |  |  | 4.72 | C=CCc1cc(C=O)c(O)c(-c2ccc(O)c(CC=C)c2)c1 | IC50 (A549 [9]): > 85 µM; IC50 (K562 [10]): 54.6 µM
34 |  |  |  | 3.57 | C=CCc1cc(/C=N/CCN)c(O)c(-c2ccc(O)c(CC=C)c2)c1 | 
35 |  |  |  | 5.35 | C=CCc1ccc(OC)c(-c2ccc(OC)c(CC=C)c2)c1 | 
36 |  |  |  | 5.28 | C=CCc1ccc(OC)c(-c2ccc(O)c(CC=C)c2)c1 | 
37 |  |  |  | 4.82 | C=CCc1ccc(Oc2cc(CC=C)ccc2O)cc1 [ISOMAGNOLOL] | 
38 |  |  |  | 4.8 | C=CCc1ccc(O)c(-c2cc(CC=C)ccc2O)c1 [MAGNOLOL] | 
39 |  |  |  | 5.07 | C=CCc1ccc(O)c(-c2ccc(OC)c(CC=C)c2)c1 [METHYLHONOKIOL] | 
